ChEMBL document CHEMBL4513216, “Probing the Open Global Health Chemical Diversity Library for Multistage-Active Starting Points for Next-Generation Antimalarials” (ACS Infect Dis, 2020)

Assay: Toxicity liver stage against HepG2, at 10uM
Format: cell-based
Parameters: test concentration 10 uM, cell line HepG2-A16-CD81EGFP
Conditions: human, HepG2-A16-CD81EGFP cells; read-out: INHIBITION
In short: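 Uninfected HepG2-A16-CD81EGFP cells, 3 × 10^3 per well, 1536-well, plated on prespotted compound at 10 μM final, parasite-free screening media added to match infected plates; puromycin 10 μM positive, DMSO 0.5% negative; run in parallel with 48 h PbLuc assay at 37 °C, 5% CO2; viability by CellTiter-Glo luminescence, normalized to controls.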

Row | SMILES | cytotoxicity at 10 µM
1 | Cn1ccc2c(ccn2CC(=O)Nc2ccc(Br)cc2)c1=O | 10.4%
2 | COC(=O)N1CC2=CC(C)(C)COc3ccc(OC)c(c32)C1 | 5%
3 | O=C(NC1CCCC1)c1nc(COc2ccc3c(c2)OCO3)no1 | 2.87%
4 | CC(=O)N1CCN(C(=O)c2ccc3ccn(C)c3c2)CC1 | -0.173%
5 | CCN1CC2(CC1=O)CN(C(=O)COC)CCN(S(C)(=O)=O)C2 (stereo not given) | 0.165%
6 | CCN(CC)[C@@H]1CN(Cc2ccc(C)o2)[C@@H]2CCCO[C@H]12 | -148%
7 | Cc1nc(-c2noc3ccc(C(=O)NCCN4CCOCC4)cc23)co1 | 15%
8 | CN(C)S(=O)(=O)N1C[C@H]2CCC[C@@]2(COCC2CC2)C1 | 6.13%
9 | c1cnn([C@@H]2CN(Cc3nccs3)[C@@H]3CCCO[C@@H]32)c1 | 9.07%
10 | COCCN1C=NC2(CCC(C(=O)Nc3ccc(C)cc3)CC2)C1=O (stereo not given) | 15.1%
11 | CNC(=O)[C@@H]1COC[C@H]2CN(C(=O)COc3ccccc3)C[C@H]21 | -1.65%
12 | Cc1ccc(N2CCCc3sc(C(=O)NCc4cccnc4)nc32)nn1 | -2.96%
13 | CCc1nc(NCCCn2cccn2)c2c(n1)c(C)nn2CC | 6.36%
14 | Cc1cc(CN2CCc3nc(C(C)C)nc(O)c3CC2)c(C)s1 | -0.782%
15 | CN(C)Cc1ccnc(C2CCCN2Cc2ccc(F)cn2)n1 (stereo not given) | -17.7%
16 | CO[C@H]1CN(C(=O)c2ccc3oc(C)cc3c2)C[C@@]12CCCO2 | -6.14%
17 | CC(C)(N)C(=O)N1CCC(c2nccnc2Oc2ccccc2F)CC1 | -13.9%
18 | CC(=O)Nc1nc(C2CCN(CC(N)=O)CC2)cs1 | -2.76%
19 | c1ccc(N2CCC(OCC3CCCCO3)CC2)nc1 (stereo not given) | -1.03%
20 | CCS(=O)(=O)CC(=O)Nc1ccccc1N1CCc2ccccc21 | 9.26%
21 | c1ccc2c(NC3CCc4ncnn4C3)ncnc2c1 (stereo not given) | 7.21%
22 | COCCN1CCN(Cc2coc(-c3ccccc3Cl)n2)CC1 | -1.67%
23 | CCNC(=O)C(C)NC(=O)Nc1ccccc1Cl (stereo not given) | 5.72%
24 | COCC(C)N(C)C(=O)CCc1c(C)nc2c(C#N)cnn2c1C (stereo not given) | -43.3%
25 | CCNC(=O)N1CCC(=Cc2ccccc2)CC1 | 3.87%
26 | O=C(Nc1ccc(OC(F)F)cc1)N1CCC(c2nnc[nH]2)CC1 | 7.25%
27 | CC(C)N(C)C(=O)C1CCN(Cc2cnc3ccccn23)CC1 | 27.5%

Row | SMILES | cytotoxicity at 10 µM
28 | CCS(=O)(=O)N1CCCN(CCCOC)CC1 | 7.73%
29 | COc1ccc(S(=O)(=O)C(F)(F)F)cc1NC(=O)CSC | 10.9%
30 | CCOCCCNC(=O)CCSCc1csc(C)n1 | -3.57%
31 | O=C(CN1CCS(=O)(=O)CC1)NC1CCCOc2ccccc21 (stereo not given) | 4.81%
32 | Cc1nn(CN(Cc2ccsc2)C2CC2)c(=O)c2noc(C)c12 | -1.54%
33 | O=C(NCCN1CCOCC1)c1cnc(Cc2ccc(F)cc2)s1 | 16.7%
34 | COc1ccccc1OCC(=O)NS(=O)(=O)c1ccc(F)cc1F | 8.68%
35 | Cc1nc(NC(=O)c2cccnc2N2CCOCC2)sc1C | -0.0261%
36 | N#Cc1cc(F)c(N2CCC(NS(=O)(=O)c3cccs3)CC2)c(F)c1 | 8.76%
37 | Cc1cc(N2CCCC2c2nnc3n2CCCCC3)nc(N)n1 (stereo not given) | -10.1%
38 | Cc1cc(S(C)(=O)=O)c(C)c(S(=O)(=O)N2CCCC(C)C2)c1 (stereo not given) | 22.6%
39 | CC(C)COC1CCN(C(=O)c2ccc(C(F)(F)F)[nH]c2=O)CC1 | 0.0436%
40 | FC(F)(F)COCCN1CCc2cncnc2C1 | -2.67%
41 | COCC(=O)NCCC(=O)N1CCN(S(=O)(=O)c2cccc(Br)c2)CC1 | -40.4%
42 | CN(CC(=O)N1CCCC1)Cc1nc2c(cnn2C)c(=O)[nH]1 | -1.38%
43 | O=C(CC1CC1)N[C@@H]1CN(C(=O)c2ccsc2)C[C@@H]2CCCO[C@@H]21 | -109%
44 | COCC(=O)N1CCO[C@]2(CCC[C@H]2COC)C1 | -97.5%
45 | CC(=O)N1CCC2(CCN(C(=O)c3cccc(C(F)(F)F)c3)CC2)C1 | -71.5%
46 | Cc1ccnc(N2CCC(C(N)=O)CC2)n1 | -18.3%
47 | CC(C)CC(=O)N1CC(=O)c2sc(Nc3ccc(F)cc3F)nc2C1 | -2.89%
48 | CN1CCC(O)(CCNC(=O)[C@@]23CNC[C@@H]2CN(C2CCCC2)C3)CC1 | -1.92%
49 | CSCCc1c(-c2ccccc2)ncn1CCNc1cccnc1 | 5.29%
50 | Cc1c(CN2C[C@H](O)[C@@H](N3CCOCC3)C2)[nH]c2ccc(F)cc12 | 5.86%
51 | CCc1nc(NC(=O)N(C)Cc2ccoc2)nn1C | 0.79%
52 | CN1CCN(Cc2nnc(C3CCN(C(CO)CO)CC3)n2C)CC1 | 2.52%
53 | C[C@@H]1CN(Cc2cc(C3CCCCC3)no2)CC[C@@]1(O)C1CC1 | 0.957%
54 | c1ccc(COCCN2CCc3[nH]cnc3C2c2ccco2)cc1 (stereo not given) | -2.01%

Row | SMILES | cytotoxicity at 10 µM
55 | COc1cc(C)ccc1OCc1nc(C(=O)N2CCCNC(=O)C2)co1 | -44.5%
56 | Cc1ccc(Cl)cc1-n1nnnc1C1(N2CCCC2)CCCCC1 | 18.9%
57 | CCOc1ccc(C(=O)CCC(=O)N(C)Cc2nc(C)c[nH]2)cc1C | -5.45%
58 | c1cnc(N2CCC3(CCCN(CC4CCCCC4)C3)C2)cn1 (stereo not given) | -1.62%
59 | CC(O)C1CCN(Cc2cnc3c(-c4ccccc4)cnn3c2)CC1 (stereo not given) | -0.537%
60 | Fc1ccc(C2(CNCCc3cccs3)CCOC2)cc1 (stereo not given) | -149%
61 | CC(=O)N1CCc2c(nc(N(C)C)nc2NCCc2cccs2)C1 | -54%
62 | COc1ccc2[nH]c(=O)c(CN(C)CCN3CCCC3)cc2c1 | 1.97%
63 | CN(c1ccc(Cl)c(C(=O)NCCCN2CCOCC2)c1)S(C)(=O)=O | 1.05%
64 | CCN1CCC(CC(=O)N2CCc3sc(C(=O)N(C)C)cc3C2)CC1 | -21.1%
65 | CS(=O)(=O)N1CCC(Oc2ccc(C(=O)N3CCSCC3)cc2Cl)CC1 | 16.2%
66 | Cc1cc(NC(=O)CN2CCn3c(nnc3C(C)C)C2)no1 | -1.11%
67 | CN(Cc1ccsc1)C(=O)CN1CCCC1Cn1cccn1 (stereo not given) | -3.78%
68 | CNC(=O)N1CCC2(CC1)c1ncc(-c3cccc(F)c3)n1CCN2C | 7.97%
69 | Cn1cc(-c2cnc3n2CCC32CCN(S(=O)(=O)C3CC3)CC2)cn1 | -139%
70 | O=C1CC[C@@H]2[C@@H](CCN2C(=O)c2ccsc2)N1Cc1ccncc1 | -71.5%
71 | O=C(N1CCCC1)N1C[C@H]2CCC[C@@]2(COCc2ccccn2)C1 | -106%
72 | Cc1ccc(CN2CCCC3(CCCN3S(C)(=O)=O)C2)s1 (stereo not given) | -97.9%
73 | CCn1cc2c(n1)CN(Cc1ccc(C)o1)CC2COCC1CC1 (stereo not given) | -80.7%
74 | Cn1cncc1CN1C[C@@H]2OCCN(c3ncccn3)[C@@H]2C1 | -67%
75 | c1ccc(COC[C@H]2CCC[C@@]23CNCCO3)nc1 | -91.9%
76 | CC(C)CN1C(=O)C[C@@H]2[C@@H]1CCN2Cc1cccc(C#N)c1 | -66.4%
77 | CCOCC1CN(c2ccc(C)nn2)Cc2nn(CC)cc21 (stereo not given) | 11.5%
78 | Cc1noc(C)c1CN1CCO[C@H]2CN(Cc3cccc(F)c3)C[C@H]21 | -99.8%
79 | c1csc(CN2CCOCC3(CCN(C4CCOCC4)C3)C2)n1 (stereo not given) | 0.487%
80 | O=c1[nH][nH]c2cn(-c3ccccc3)c(=O)n12 | 4.6%
